From ChEMBL document CHEMBL1649383, “Mode of action of epoxyphomalins A and B and characterization of related metabolites from the marine-derived fungus Paraconiothyrium sp” (J Nat Prod, 2010)
In brackets after ≈: the same amount, converted by molar mass.

Tests used:
OVCAR-3 [1] = assay: Cytotoxicity against human OVCAR3 cells at 0.001 ug/ml relative to control; type: functional
[2] = Cytotoxicity against human MAXF 401NL cells at 0.1 ug/ml relative to control; type: functional
[3] = Cytotoxicity against human CNXF 498NL cells at 0.01 ug/ml relative to control; type: functional
[4] = Cytotoxicity against human PC3M cells; type: functional, cell-based; details: PC-3M
How it was run: (§1)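 Monolayer cell survival and proliferation assay run across a panel of 36 human tumor cell lines, with IC50 determined from the resulting growth data.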

[5] = Cytotoxicity against human LXFL 529L cells at 10 ug/ml relative to control; type: functional
[6] = Cytotoxicity against human PAXF 1657L cells at 0.01 ug/ml relative to control; type: functional
[7] = Cytotoxicity against human LXFA 629L cells at 10 ug/ml relative to control; type: functional
[8] = Cytotoxicity against human MEXF 514L cells at 0.1 ug/ml relative to control; type: functional
[9] = Cytotoxicity against human OVXF 1619L cells; type: functional, cell-based; how it was run: as §1
MCF7 [10] = assay: Cytotoxicity against human MCF7 cells at 0.001 ug/ml relative to control; type: functional
CWR22R [11] = assay: Cytotoxicity against human 22Rv1 cells at 10 ug/ml relative to control; type: functional
SF-268 [12] = assay: Cytotoxicity against human SF268 cells; type: functional, cell-based; how it was run: as §1
HT-29 = assay: Cytotoxicity against human HT-29 cells at 0.001 ug/ml relative to control; type: functional
SF-268 [13] = assay: Cytotoxicity against human SF268 cells at 1 ug/ml relative to control; type: functional
[14] = Cytotoxicity against human OVXF 899L cells at 0.1 ug/ml relative to control; type: functional
T-24 [15] = assay: Cytotoxicity against human T24 cells at 0.1 ug/ml relative to control; type: functional
[16] = Cytotoxicity against human OVXF 1619L cells at 0.01 ug/ml relative to control; type: functional
[17] = Cytotoxicity against human MEXF 514L cells at 1 ug/ml relative to control; type: functional
[18] = Cytotoxicity against human PXF 1752L cells at 0.1 ug/ml relative to control; type: functional
NCI-H460 = assay: Cytotoxicity against human H460 cells at 0.1 ug/ml relative to control; type: functional
OVCAR-3 [19] = assay: Cytotoxicity against human OVCAR3 cells at 1 ug/ml relative to control; type: functional
DU-145 = assay: Cytotoxicity against human DU145 cells at 10 ug/ml relative to control; type: functional
[20] = Cytotoxicity against human RXF 486L cells at 10 ug/ml relative to control; type: functional
HCT-116 [21] = assay: Cytotoxicity against human HCT116 cells at 0.1 ug/ml relative to control; type: functional
[22] = Cytotoxicity against human RXF 944L cells at 1 ug/ml relative to control; type: functional
[23] = Cytotoxicity against human LXFL 529L cells at 0.001 ug/ml relative to control; type: functional
SF-268 [24] = assay: Cytotoxicity against human SF268 cells at 10 ug/ml relative to control; type: functional
[25] = Cytotoxicity against human GXF251L cells; type: functional, cell-based; details: GXF 251L
How it was run: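 Monolayer cell survival and proliferation assay, run within a panel of 36 human tumor cell lines; IC50 determined per cell line.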

[26] = Cytotoxicity against human MAXF 401NL cells at 1 ug/ml relative to control; type: functional
[27] = Cytotoxicity against human MAXF 401NL cells at 0.01 ug/ml relative to control; type: functional
[28] = Cytotoxicity against human OVXF 899L cells at 0.001 ug/ml relative to control; type: functional
[29] = Cytotoxicity against human OVXF 1619L cells at 10 ug/ml relative to control; type: functional
HCT-116 [30] = assay: Cytotoxicity against human HCT116 cells at 0.001 ug/ml relative to control; type: functional
[31] = Cytotoxicity against human CNXF 498NL cells at 1 ug/ml relative to control; type: functional
[32] = Cytotoxicity against human LXFL 1121L cells at 10 ug/ml relative to control; type: functional
[33] = Cytotoxicity against human LXFA 289L cells at 0.01 ug/ml relative to control; type: functional
[34] = Cytotoxicity against human LXFA 629L cells at 0.1 ug/ml relative to control; type: functional
[35] = Cytotoxicity against human LXFA 526L cells at 0.001 ug/ml relative to control; type: functional
[36] = Cytotoxicity against human LXFL 1121L cells at 0.1 ug/ml relative to control; type: functional
[37] = Cytotoxicity against human RXF 944L cells at 0.001 ug/ml relative to control; type: functional
T-24 [38] = assay: Cytotoxicity against human T24 cells at 1 ug/ml relative to control; type: functional
[39] = Cytotoxicity against human MEXF 276L cells at 0.1 ug/ml relative to control; type: functional, MEXF276L
[40] = Cytotoxicity against human RXF 1781L cells at 0.1 ug/ml relative to control; type: functional
MCF7 [41] = assay: Cytotoxicity against human MCF7 cells at 0.01 ug/ml relative to control; type: functional
[42] = Cytotoxicity against human LXFL 1121L cells; type: functional, cell-based
How it was run: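 Monolayer cell survival and proliferation assay run across a panel of 36 human tumour cell lines; IC50 values determined.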

T-24 [43] = assay: Cytotoxicity against human T24 cells at 0.01 ug/ml relative to control; type: functional
[44] = Cytotoxicity against human MEXF 276L cells at 1 ug/ml relative to control; type: functional, MEXF276L
[45] = Cytotoxicity against human MEXF 520L cells at 1 ug/ml relative to control; type: functional
[46] = Cytotoxicity against human HNXF 536L cells at 0.1 ug/ml relative to control; type: functional
[47] = Cytotoxicity against human RXF 944L cells at 0.1 ug/ml relative to control; type: functional
SF-268 [48] = assay: Cytotoxicity against human SF268 cells at 0.001 ug/ml relative to control; type: functional
CWR22R [49] = assay: Cytotoxicity against human 22Rv1 cells at 1 ug/ml relative to control; type: functional
[50] = Cytotoxicity against human RXF 1781L cells at 0.01 ug/ml relative to control; type: functional
[51] = Cytotoxicity against human MEXF 276L cells at 10 ug/ml relative to control; type: functional, MEXF276L
[52] = Cytotoxicity against human MAXF 401NL cells at 0.001 ug/ml relative to control; type: functional
[53] = Cytotoxicity against human PXF 1752L cells at 1 ug/ml relative to control; type: functional

C=C1[C@@H](O)[C@H]2O[C@@]2(C[C@H]2C(C)=CC[C@H]3C(C)(C)CCC[C@]23C)[C@@H](O)[C@H]1O [EPOXYPHOLAMIN D]
Activity (OVCAR-3 [1]): 100%
Activity [2]: 110%
Activity [3]: 91%
IC50 [4]: 0.72 µM
IC70 [4]: 0.605 µg/mL (≈ 1.67 µM)
IC90 [4]: 4.12 µg/mL (≈ 11.4 µM)
Activity [5]: 14%
Activity [6]: 103%
Activity [7]: 6%
Activity [8]: 142%
IC50 [9]: 10.2 µM
IC70 [9]: 6.09 µg/mL (≈ 16.8 µM)
IC90 [9]: 10 µg/mL (≈ 27.6 µM)
Activity (MCF7 [10]): 91%
Activity (CWR22R [11]): 11%
IC50 (SF-268 [12]): 10.4 µM
IC70 (SF-268 [12]): 5.62 µg/mL (≈ 15.5 µM)
IC90 (SF-268 [12]): 8.36 µg/mL (≈ 23.1 µM)
Activity (HT-29): 97%
Activity (SF-268 [13]): 117%
Activity [14]: 97%
Activity (T-24 [15]): 104%
Activity [16]: 106%
Activity [17]: 115%
Activity [18]: 95%
Activity (NCI-H460): 91%
Activity (OVCAR-3 [19]): 43%
Activity (DU-145): 12%
Activity [20]: 10%
Activity (HCT-116 [21]): 108%
Activity [22]: 102%
Activity [23]: 99%
Activity (SF-268 [24]): 1%
IC50 [25]: 2.07 µM
IC70 [25]: 2.75 µg/mL (≈ 7.6 µM)
IC90 [25]: 17.4 µg/mL (≈ 47.9 µM)
Activity [26]: 48%
Activity [27]: 110%
Activity [28]: 103%
Activity [29]: 10%
Activity (HCT-116 [30]): 88%
Activity [31]: 55%
Activity [32]: 5%
Activity [33]: 101%
Activity [34]: 81%
Activity [35]: 109%
Activity [36]: 146%
Activity [37]: 150%
Activity (T-24 [38]): 126%
Activity [39]: 98%
Activity [40]: 98%
Activity (MCF7 [41]): 102%
IC50 [42]: 8.94 µM
IC70 [42]: 5.35 µg/mL (≈ 14.8 µM)
IC90 [42]: 8.82 µg/mL (≈ 24.3 µM)
Activity (T-24 [43]): 97%
Activity [44]: 59%
Activity [45]: 86%
Activity [46]: 98%
Activity [47]: 95%
Activity (SF-268 [48]): 106%
Activity (CWR22R [49]): 48%
Activity [50]: 95%
Activity [51]: 20%
Activity [52]: 106%
Activity [53]: 46%
